Experimental data reported in ChEMBL document CHEMBL4673335, “Store-Operated Calcium Entry as a Therapeutic Target in Acute Pancreatitis: Discovery and Development of Drug-Like SOCE Inhibitors” (J Med Chem, 2020).
In brackets after ≈: the same amount, converted by molar mass. Activity calls are given as the source filed them. The rule behind the calls is not given here.

What was measured:
[1] = Half life in C57BL/6 mouse ip dosed as single administration measured up to 24 hrs; conditions: in vivo
[2] = Thermodynamic aqueous solubility; format: physicochemical; conditions: read-out: Therm_solubility
Outline: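 About 3 mg compound in 3 mL deionized water, vortexed, sonicated 5 min, then shaken overnight at 25 °C. Filtered through a 0.22 μm membrane, DMSO added, diluted about 1:10 in water. Quantified by LC–UV against DMSO standard solutions.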

[3] = Metabolic stability in mouse liver microsomes assessed as compound remaining after 1 hr; format: ADME, Microsome; conditions: read-out: Stabilty
Outline: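 Pooled male CD-1 mouse liver microsomes (20 mg/mL protein stock), NADPH-activated. Substrate at 5 μM. Residual parent measured after 1 h incubation.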

[4] = Thermodynamic aqueous solubility at 6 mg/mL in saline containing 10% DMSO + 20% PEG400; conditions: buffer
[5] = test system: HEK293; experiment: Cytotoxicity in HEK293 cells assessed as cell viability at 10 uM after 24 hrs by MTT assay; format: cell-based; conditions: human, hek293, 24 h
Outline: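 MTT viability assay. HEK cells seeded at 20,000 per well, treated 24 h after plating for a further 24 h. MTT at 0.25 mg/mL final for 60 min at 37 °C. Crystals dissolved in isopropyl alcohol/HCl (1 M), absorbance read at 570 nm. Compounds diluted to 0.1% DMSO in culture medium.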

[6] = biological target: ORAI1/STIM1 (Homo sapiens, UniProt Q13586+Q96D31); experiment: Inhibition of STIM1/Orai1 (unknown origin) expressed in HEK293 cells assessed as reduction in tBHQ-induced calcium response; format: cell-based
[7] = test system: HEK293; experiment: Cytotoxicity in HEK293 cells assessed as cell viability at 50 uM after 72 hrs by MTT assay; format: cell-based; conditions: human, hek293, 72 h
Outline: (§1)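 MTT viability in HEK cells after 72 h treatment at 50 μM, with or without 100 μM uridine. MTT at 0.25 mg/mL final for 60 min at 37 °C, solubilized in isopropyl alcohol/HCl (1 M), absorbance read at 570 nm. Mean ± SEM, Student t-test against control.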

[8] = test system: HEK293; experiment: Cytotoxicity in HEK293 cells assessed as cell viability at 50 uM after 72 hrs in presence of excess uridine by MTT assay; format: cell-based; conditions: human, hek293, 72 h
Outline: as §1

[9] = Drug metabolism in mouse liver microsomes assessed as O-demethylation by high-resolution mass spectrometry; format: ADME, Microsome
Outline: (§2)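 Pooled male CD-1 mouse liver microsomes, phase I and glucuronidation (phase II) incubations. Substrate at 50 μM. Metabolites characterized by HRMS. For metabolic activation studies, 3 mM GSH added as trapping agent.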

[10] = Drug metabolism in mouse liver microsomes assessed as oxidation by high-resolution mass spectrometry; format: ADME, Microsome
Outline: as §2

[11] = Drug metabolism in mouse liver microsomes assessed as hydroxylation by high-resolution mass spectrometry; format: ADME, Microsome
Outline: as §2

[12] = Drug metabolism in mouse liver microsomes assessed as acyl glucuronide metabolite formation in presence of UDPGA by high-resolution mass spectrometry; format: ADME, Microsome
Outline: as §2

[13] = Half life in C57BL/6 mouse at 7 mg/kg, iv dosed as single administration measured up to 24 hrs; format: ADME, organism-based; conditions: in vivo
[14] = Clearance in C57BL/6 mouse at 7 mg/kg, iv dosed as single administration measured up to 24 hrs; format: ADME, organism-based; conditions: in vivo
[15] = Volume of distribution in C57BL/6 mouse at 7 mg/kg, iv dosed as single administration measured up to 24 hrs; format: ADME, organism-based; conditions: in vivo
[16] = Cmax in C57BL/6 mouse at 7 mg/kg, iv dosed as single administration measured up to 24 hrs; format: ADME, organism-based; parameters: route intravenous, dose 7 mg/kg, time <=24; conditions: in vivo
[17] = test system: HEK293; experiment: Cytotoxicity in HEK293 cells assessed as cell viability up to 60 uM after 72 hrs in presence of excess uridine by MTT assay; format: cell-based; conditions: human, hek293, 72 h
[18] = Inhibition of CRAC (unknown origin); parameters: species or system Homo sapiens
[19] = biological target: T1, ORAI1/STIM1 (Homo sapiens) (UniProt Q96D31+Q13586); experiment: Inhibition of STIM1/Orai1 (unknown origin) expressed in HEK293 cells assessed as reduction in tBHQ-induced calcium response at 10 uM relative to control; format: cell-based; conditions: dose 10.0 µM
Outline: (§3)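 HEK cells, calcium imaging by fluorescence microscopy. Ca2+ added after 600 s and intracellular levels recorded. Traces averaged over 200 cells, then scored as AUC, peak amplitude and slope of the Ca2+ rise versus untreated control. Compound working solutions diluted from a 50 mM DMSO stock to 0.1% DMSO in physiologic buffer.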

[20] = biological target: T1, ORAI1/STIM1 (Homo sapiens); experiment: Inhibition of STIM1/Orai1 (unknown origin) expressed in HEK293 cells assessed as reduction in tBHQ-induced calcium response by measuring decrease in calcium entry AUC at 10 uM relative to control; format: cell-based
Outline: as §3

[21] = biological target: T1, ORAI1/STIM1 (Homo sapiens); experiment: Inhibition of STIM1/Orai1 (unknown origin) expressed in HEK293 cells assessed as reduction in tBHQ-induced calcium response by measuring decrease in peak amplitude of calcium entry at 10 uM relative to control; format: cell-based
Outline: as §3

[22] = biological target: T1, ORAI1/STIM1 (Homo sapiens); experiment: Inhibition of STIM1/Orai1 (unknown origin) expressed in HEK293 cells assessed as reduction in tBHQ-induced calcium response by measuring decrease in slope of calcium entry at 10 uM relative to control; format: cell-based
Outline: as §3

[23] = Drug metabolism in mouse liver microsomes assessed as amide hydrolysis; format: ADME, Microsome
Outline: as §2

[24] = Drug metabolism in mouse liver microsomes assessed as O-demethylation; format: ADME, Microsome
Outline: as §2

T1 sequence (Q13586 23-685 partner limits assumed): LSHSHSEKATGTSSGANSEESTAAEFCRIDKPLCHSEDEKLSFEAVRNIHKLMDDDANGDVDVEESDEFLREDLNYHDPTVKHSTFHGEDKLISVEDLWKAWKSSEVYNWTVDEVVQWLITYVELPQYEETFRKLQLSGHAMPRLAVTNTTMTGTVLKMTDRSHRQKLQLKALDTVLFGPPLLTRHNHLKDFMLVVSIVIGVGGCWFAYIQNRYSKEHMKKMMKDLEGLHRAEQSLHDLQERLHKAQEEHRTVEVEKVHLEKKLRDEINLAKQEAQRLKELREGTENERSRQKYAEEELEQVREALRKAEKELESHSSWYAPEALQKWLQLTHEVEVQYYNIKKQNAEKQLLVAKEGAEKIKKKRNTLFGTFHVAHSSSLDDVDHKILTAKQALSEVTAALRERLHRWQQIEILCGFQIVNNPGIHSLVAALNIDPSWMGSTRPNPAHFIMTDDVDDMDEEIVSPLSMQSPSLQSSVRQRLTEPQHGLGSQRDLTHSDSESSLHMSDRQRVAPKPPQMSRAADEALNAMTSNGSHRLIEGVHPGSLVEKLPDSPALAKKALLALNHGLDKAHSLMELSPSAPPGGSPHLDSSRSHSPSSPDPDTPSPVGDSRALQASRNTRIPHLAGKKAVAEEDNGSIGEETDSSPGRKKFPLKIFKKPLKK
T1 sequence (Q96D31 whole entry): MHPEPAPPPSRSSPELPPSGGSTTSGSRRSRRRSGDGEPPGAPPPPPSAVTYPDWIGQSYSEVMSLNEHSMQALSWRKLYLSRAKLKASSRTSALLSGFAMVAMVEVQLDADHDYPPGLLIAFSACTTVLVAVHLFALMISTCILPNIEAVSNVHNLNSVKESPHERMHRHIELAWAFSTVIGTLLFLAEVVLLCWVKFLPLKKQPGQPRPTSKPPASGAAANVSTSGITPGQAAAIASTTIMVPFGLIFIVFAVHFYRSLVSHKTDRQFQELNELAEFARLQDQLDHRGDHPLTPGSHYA
Sequence of ORAI1/STIM1 (Q96D31 whole entry): as above
Sequence of ORAI1/STIM1 (Q13586 whole entry): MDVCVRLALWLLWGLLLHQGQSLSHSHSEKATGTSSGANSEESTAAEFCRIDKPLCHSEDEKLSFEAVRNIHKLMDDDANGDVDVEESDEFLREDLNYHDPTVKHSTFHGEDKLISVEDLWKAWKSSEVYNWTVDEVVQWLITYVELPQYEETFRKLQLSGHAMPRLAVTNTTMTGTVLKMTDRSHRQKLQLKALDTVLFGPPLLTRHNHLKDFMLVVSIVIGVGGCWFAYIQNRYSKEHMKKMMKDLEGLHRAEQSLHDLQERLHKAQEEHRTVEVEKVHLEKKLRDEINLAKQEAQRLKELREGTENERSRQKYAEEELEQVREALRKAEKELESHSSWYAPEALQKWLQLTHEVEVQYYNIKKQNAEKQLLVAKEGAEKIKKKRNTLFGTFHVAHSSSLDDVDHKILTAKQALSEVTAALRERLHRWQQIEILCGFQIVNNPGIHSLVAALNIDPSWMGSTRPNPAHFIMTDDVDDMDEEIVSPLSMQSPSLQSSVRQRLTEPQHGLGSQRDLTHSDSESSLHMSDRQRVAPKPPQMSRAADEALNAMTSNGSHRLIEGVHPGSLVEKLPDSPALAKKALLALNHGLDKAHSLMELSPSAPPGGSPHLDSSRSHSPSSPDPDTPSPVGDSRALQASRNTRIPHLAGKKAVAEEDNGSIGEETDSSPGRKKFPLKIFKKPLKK

`CCCC(C)OC(=O)c1cnn(-c2ccc(-n3cc(-c4cccc(C(=O)O)c4)nn3)cc2)c1C(F)(F)F` (stereo not given) showed a half-life [1] of 78 min.

In the case of `COc1cccc(-c2ccc(-n3cc(-c4cccc(C(=O)[O-])c4)nn3)cc2)c1OC.[Na+]`, the solubility thermodynamic [2] is reported as 1530 µg/mL, the remaining at 1 h [3] is reported as 75% and the Therm_solubility [4] is reported as “Soluble”.

In the case of `COc1cccc(-c2ccc(-n3cc(-c4cccc(C(=O)O)c4)nn3)cc2)c1OC`, the Activity [5] is reported as 85.6%, the IC50 [6] is reported as 851 nM and the Activity [7] is reported as “Non-Toxic”. The Activity [8] was “Non-Toxic”, the Drug metabolism [9] was “Metabolite_Detected” and the Drug metabolism [10] was “Metabolite_Detected”. For the same compound, the Drug metabolism [11] was “Metabolite_Detected”, the Drug metabolism [12] was “Metabolite_Detected” and the t1/2 [13] was 3.2 h. For the same compound, the CL [14] was 0.5 L/h/kg, the Vd [15] was 2.3 L/kg and the Cmax [16] was 16.8 mg/L. The Activity [17] was “Non-Toxic”.

With `COc1ccc(OC)c(-c2ccc(NC(=O)c3ccncc3F)cc2)c1` the IC50 [18] was 1400 nM, the inhibition [19] was 90.8% and the Activity [5] was 75.8%. The IC50 [6] was 228 nM, the inhibition [20] was “Active” and the inhibition [21] was “Active”. The inhibition [22] was “Active”, the Activity [7] was “Toxic” and the Activity [8] was “Non-Toxic”. The solubility thermodynamic [2] was 0.28 µg/mL (≈ 0.795 µM), the remaining at 1 h [3] was 15% and the Drug metabolism [23] was “Metabolite_Detected”. The Drug metabolism [24] was “Metabolite_Detected”.
